≈ marks a conversion by molar mass, not a printed value.
How the values were obtained:
Motilin receptor = Motilin receptor (Oryctolagus cuniculus, UniProt A5A4K8); assay: Agonist activity at motilin receptor in rabbit smooth muscle assessed as increase of muscle contraction; type: functional
Streptococcus pneumoniae = assay: Antibacterial activity against erythromycin-sensitive Streptococcus pneumoniae ATCC 6301; type: functional
Summary of the method: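 Minimal growth inhibitory concentration (MIC) determined against the highly erythromycin-sensitive strain Streptococcus pneumoniae ATCC6301.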

[1] = biological target: Motilin receptor (Oryctolagus cuniculus) (UniProt A5A4K8); assay: Agonist activity at motilin receptor in rabbit smooth muscle assessed as increase of muscle contraction at EC90 concentration treated three cycles of administration measured after 4th dose; type: functional
Summary of the method: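 Rabbit smooth muscle strip contractility assay. Drug given at its EC90 concentration for three cycles of administration and washout. The contractile response is expressed as % response at the 4th dose.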

hERG (KCNH2) = hERG (KCNH2) (Homo sapiens, UniProt Q12809); assay: Inhibition of human ERG expressed in HEK cells at 30 uM; type: cell-based, HEK293; settings: HEK cells expressing human ERG
Chain of hERG (KCNH2) (Q12809 whole entry): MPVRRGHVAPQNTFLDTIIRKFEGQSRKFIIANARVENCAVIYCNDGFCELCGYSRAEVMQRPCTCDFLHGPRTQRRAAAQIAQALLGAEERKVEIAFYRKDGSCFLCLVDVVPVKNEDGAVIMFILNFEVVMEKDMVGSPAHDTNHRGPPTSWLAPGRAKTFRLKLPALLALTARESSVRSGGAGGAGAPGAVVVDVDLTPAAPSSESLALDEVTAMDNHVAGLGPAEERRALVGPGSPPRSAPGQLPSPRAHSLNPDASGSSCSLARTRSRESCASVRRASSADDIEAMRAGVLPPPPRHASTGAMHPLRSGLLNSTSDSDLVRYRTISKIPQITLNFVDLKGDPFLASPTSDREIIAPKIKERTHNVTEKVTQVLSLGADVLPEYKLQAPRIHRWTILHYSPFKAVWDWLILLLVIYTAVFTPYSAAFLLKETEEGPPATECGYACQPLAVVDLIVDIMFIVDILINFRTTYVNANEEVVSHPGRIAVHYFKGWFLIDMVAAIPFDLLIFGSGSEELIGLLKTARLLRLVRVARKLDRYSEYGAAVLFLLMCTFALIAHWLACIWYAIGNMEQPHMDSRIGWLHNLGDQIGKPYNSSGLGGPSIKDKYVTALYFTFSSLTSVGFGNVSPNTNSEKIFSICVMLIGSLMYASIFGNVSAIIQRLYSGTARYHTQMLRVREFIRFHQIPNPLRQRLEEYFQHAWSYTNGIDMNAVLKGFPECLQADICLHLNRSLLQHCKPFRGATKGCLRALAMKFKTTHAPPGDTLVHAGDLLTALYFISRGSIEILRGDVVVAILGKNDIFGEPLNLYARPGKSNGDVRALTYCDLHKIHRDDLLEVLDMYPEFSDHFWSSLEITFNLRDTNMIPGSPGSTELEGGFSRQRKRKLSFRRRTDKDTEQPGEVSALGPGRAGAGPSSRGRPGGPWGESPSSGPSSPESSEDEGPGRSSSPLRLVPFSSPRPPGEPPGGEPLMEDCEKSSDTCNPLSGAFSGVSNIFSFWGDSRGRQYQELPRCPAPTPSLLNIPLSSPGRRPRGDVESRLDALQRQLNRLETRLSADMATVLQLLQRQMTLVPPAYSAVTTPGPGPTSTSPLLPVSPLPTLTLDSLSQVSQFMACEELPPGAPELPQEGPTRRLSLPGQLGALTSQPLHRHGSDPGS

Chain of Motilin receptor (Oryctolagus cuniculus) (A5A4K8 as listed by the source): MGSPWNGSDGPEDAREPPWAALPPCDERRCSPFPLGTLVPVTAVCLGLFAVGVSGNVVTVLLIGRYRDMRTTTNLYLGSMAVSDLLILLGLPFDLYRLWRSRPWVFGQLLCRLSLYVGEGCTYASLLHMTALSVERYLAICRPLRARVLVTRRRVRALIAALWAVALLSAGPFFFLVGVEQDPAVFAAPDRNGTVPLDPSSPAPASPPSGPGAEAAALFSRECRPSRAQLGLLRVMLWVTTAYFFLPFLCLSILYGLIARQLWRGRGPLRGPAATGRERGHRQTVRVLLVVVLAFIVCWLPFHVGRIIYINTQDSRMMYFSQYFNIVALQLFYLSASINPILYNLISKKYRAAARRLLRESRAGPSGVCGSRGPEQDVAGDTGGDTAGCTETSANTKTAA
Chain of Motilin receptor (A5A4K8 whole entry): as the sequence (A5A4K8 as listed by the source) above

| Compound | EC50 (Motilin receptor) [µM] | MIC (Streptococcus pneumoniae) [mg/L] | Activity [1] [%] | inhibition at 30 µM (hERG (KCNH2)) [%] |
| --- | --- | --- | --- | --- |
| C=C(C)CN(C)[C@H]1C[C@@H](C)O[C@@H](O[C@@H]2[C@@H](C)[C@H](O[C@@H]3C[C@@](C)(OC)[C@@H](O)[C@H](C)O3)[C@@H](C)C(=O)O[C@H](CC)[C@@](C)(O)[C@H](O)[C@@H](C)[C@@H](O)[C@H](C)C[C@@]2(C)O)[C@@H]1O | 2.4 | – | – | – |
| CC[C@H]1OC(=O)[C@H](C)[C@@H](O[C@@H]2C[C@@](C)(OC)[C@@H](O)[C@H](C)O2)[C@H](C)[C@@H](O[C@@H]2O[C@H](C)C[C@H](N(C)CC3CC3)[C@H]2O)[C@](C)(O)C[C@@H](C)[C@H](O)[C@H](C)[C@@H](O)[C@]1(C)O | 0.31 | 32 (≈ 41.2 µM) | – | – |
| CC[C@H]1OC(=O)[C@H](C)[C@@H](O[C@@H]2C[C@@](C)(OC)[C@@H](O)[C@H](C)O2)[C@H](C)[C@@H](O[C@@H]2O[C@H](C)C[C@H](N(C)C(C)C)[C@H]2O)[C@](C)(O)C[C@@H](C)[C@H](O)[C@H](C)[C@@H](O)[C@H]1C | 0.106 | 128 (≈ 171 µM) | 79 | – |
| CC[C@H]1OC(=O)[C@H](C)[C@@H](O[C@@H]2C[C@@](C)(OC)[C@@H](O)[C@H](C)O2)[C@H](C)[C@@H](O[C@@H]2O[C@H](C)C[C@H](N(C)CCOC)[C@H]2O)[C@](C)(O)C[C@@H](C)[C@H](O)[C@H](C)[C@@H](O)[C@]1(C)O | 7.7 | – | – | – |
| CC[C@H]1OC(=O)[C@H](C)[C@@H](O[C@@H]2C[C@@](C)(OC)[C@@H](O)[C@H](C)O2)[C@H](C)[C@@H](O[C@@H]2O[C@H](C)C[C@H](N(C)C3CCCC3)[C@H]2O)[C@](C)(O)C[C@@H](C)[C@H](O)[C@H](C)[C@@H](O)[C@]1(C)O | > 5 | 128 (≈ 162 µM) | – | – |
| CC[C@H]1OC(=O)[C@H](C)[C@@H](O[C@@H]2C[C@@](C)(OC)[C@@H](O)[C@H](C)O2)[C@H](C)[C@@H](O[C@@H]2O[C@H](C)C[C@H](N(C)CC(C)(C)O)[C@H]2O)[C@](C)(O)C[C@@H](C)[C@H](O)[C@H](C)[C@@H](O)[C@]1(C)O | 0.1 | > 128 | 89 | 25 |
| CC[C@H]1OC(=O)[C@H](C)[C@@H](O[C@H]2C[C@@](C)(OC)[C@@H](O)[C@H](C)O2)[C@H](C)[C@@H](O[C@@H]2O[C@H](C)C[C@H](N(C)C)[C@H]2O)[C@](C)(O)C[C@@H](C)C(=O)[C@H](C)[C@@H](O)[C@]1(C)O [ERYTHROMYCIN] | – | 0.03 (≈ 0.0409 µM) | – | – |
| CC[C@H]1OC(=O)[C@H](C)[C@@H](O[C@@H]2C[C@@](C)(OC)[C@@H](O)[C@H](C)O2)[C@H](C)[C@@H](O[C@@H]2O[C@H](C)C[C@H](N(C)C3CCC3)[C@H]2O)[C@](C)(O)C[C@@H](C)[C@H](O)[C@H](C)[C@@H](O)[C@]1(C)O | 0.35 | 128 (≈ 165 µM) | 90 | 38 |
| CC[C@H]1OC(=O)[C@H](C)[C@@H](O[C@@H]2C[C@@](C)(OC)[C@@H](O)[C@H](C)O2)[C@H](C)[C@@H](O[C@@H]2O[C@H](C)C[C@H](N(C)C[C@@H](C)O)[C@H]2O)[C@](C)(O)C[C@@H](C)[C@H](O)[C@H](C)[C@@H](O)[C@]1(C)O | 0.46 | > 128 | 93 | – |
| CC[C@H]1OC(=O)[C@H](C)[C@@H](O[C@@H]2C[C@@](C)(OC)[C@@H](O)[C@H](C)O2)[C@H](C)[C@@H](O[C@@H]2O[C@H](C)C[C@H](N(C)CC(N)=O)[C@H]2O)[C@](C)(O)C[C@@H](C)[C@H](O)[C@H](C)[C@@H](O)[C@]1(C)O | > 5 | – | – | – |
| CC[C@H]1OC(=O)[C@H](C)[C@@H](O[C@@H]2C[C@@](C)(OC)[C@@H](O)[C@H](C)O2)[C@H](C)[C@@H](O[C@@H]2O[C@H](C)C[C@H](N(C)CC3(C)CC3)[C@H]2O)[C@](C)(O)C[C@@H](C)[C@H](O)[C@H](C)[C@@H](O)[C@]1(C)O | 2 | 64 (≈ 81 µM) | – | – |
| CC[C@H]1OC(=O)[C@H](C)[C@@H](O[C@@H]2C[C@@](C)(OC)[C@@H](O)[C@H](C)O2)[C@H](C)[C@@H](O[C@@H]2O[C@H](C)C[C@H](N(C)CCN)[C@H]2O)[C@](C)(O)C[C@@H](C)[C@H](O)[C@H](C)[C@@H](O)[C@]1(C)O | 7.3 | – | – | – |

Further lines, with some results ahead:

| EC50 (Motilin receptor) [µM] | MIC (Streptococcus pneumoniae) [mg/L] | Activity [1] [%] | Compound | inhibition at 30 µM (hERG (KCNH2)) [%] |
| --- | --- | --- | --- | --- |
| 0.28 | > 128 | 89 | CC[C@H]1OC(=O)[C@H](C)[C@@H](O[C@@H]2C[C@@](C)(OC)[C@@H](O)[C@H](C)O2)[C@H](C)[C@@H](O[C@@H]2O[C@H](C)C[C@H](N(C)C[C@@H](C)O)[C@H]2O)[C@](C)(O)C[C@@H](C)[C@H](O)[C@H](C)[C@@H](O)[C@H]1C | 38 |
| 0.1 | > 128 | 56 | CC[C@H]1OC(=O)[C@H](C)[C@@H](O[C@@H]2C[C@@](C)(OC)[C@@H](O)[C@H](C)O2)[C@H](C)[C@@H](O[C@@H]2O[C@H](C)C[C@H](N(C)CC(C)(C)O)[C@H]2O)[C@](C)(O)C[C@@H](C)[C@H](O)[C@H](C)[C@@H](O)[C@H]1C | – |
| > 5 | 16 (≈ 21 µM) | – | CC[C@H]1OC(=O)[C@H](C)[C@@H](O[C@@H]2C[C@@](C)(OC)[C@@H](O)[C@H](C)O2)[C@H](C)[C@@H](O[C@@H]2O[C@H](C)C[C@H](NC3CCC3)[C@H]2O)[C@](C)(O)C[C@@H](C)[C@H](O)[C@H](C)[C@@H](O)[C@]1(C)O | – |
| 0.26 | 32 (≈ 41.9 µM) | 76 | CC[C@H]1OC(=O)[C@H](C)[C@@H](O[C@@H]2C[C@@](C)(OC)[C@@H](O)[C@H](C)O2)[C@H](C)[C@@H](O[C@@H]2O[C@H](C)C[C@H](N(C)C(C)C)[C@H]2O)[C@](C)(O)C[C@@H](C)[C@H](O)[C@H](C)[C@@H](O)[C@]1(C)O | 80 |
| 0.7 | – | – | CC[C@H]1OC(=O)[C@H](C)[C@@H](O[C@@H]2C[C@@](C)(OC)[C@@H](O)[C@H](C)O2)[C@H](C)[C@@H](O[C@@H]2O[C@H](C)C[C@H](N(C)CCCO)[C@H]2O)[C@](C)(O)C[C@@H](C)[C@H](O)[C@H](C)[C@@H](O)[C@]1(C)O | – |
| 0.18 | > 128 | 70 | CC[C@H]1OC(=O)[C@H](C)[C@@H](O[C@@H]2C[C@@](C)(OC)[C@@H](O)[C@H](C)O2)[C@H](C)[C@@H](O[C@@H]2O[C@H](C)C[C@H](N(C)C[C@H](C)O)[C@H]2O)[C@](C)(O)C[C@@H](C)[C@H](O)[C@H](C)[C@@H](O)[C@H]1C | – |
| 0.21 | 8 (≈ 10.4 µM) | 86 | CC[C@H]1OC(=O)[C@H](C)[C@@H](O[C@@H]2C[C@@](C)(OC)[C@@H](O)[C@H](C)O2)[C@H](C)[C@@H](O[C@@H]2O[C@H](C)C[C@H](N(C)CCO)[C@H]2O)[C@](C)(O)C[C@@H](C)[C@H](O)[C@H](C)[C@@H](O)[C@]1(C)O | – |
| 3.8 | – | – | CC[C@H]1OC(=O)[C@H](C)[C@@H](O[C@@H]2C[C@@](C)(OC)[C@@H](O)[C@H](C)O2)[C@H](C)[C@@H](O[C@@H]2O[C@H](C)C[C@H](N(C)CCF)[C@H]2O)[C@](C)(O)C[C@@H](C)[C@H](O)[C@H](C)[C@@H](O)[C@]1(C)O | – |
| 0.36 | 128 (≈ 164 µM) | 95 | CC[C@H]1OC(=O)[C@H](C)[C@@H](O[C@@H]2C[C@@](C)(OC)[C@@H](O)[C@H](C)O2)[C@H](C)[C@@H](O[C@@H]2O[C@H](C)C[C@H](N(C)C[C@H](C)O)[C@H]2O)[C@](C)(O)C[C@@H](C)[C@H](O)[C@H](C)[C@@H](O)[C@]1(C)O | 16 |
| 0.363 | – | 81 | CC[C@H]1OC(=O)[C@H](C)[C@@H](O[C@@H]2C[C@@](C)(OC)[C@@H](O)[C@H](C)O2)[C@H](C)[C@@H](O[C@@H]2O[C@H](C)C[C@H](N(C)CC(C)C)[C@H]2O)[C@](C)(O)C[C@@H](C)[C@H](O)[C@H](C)[C@@H](O)[C@]1(C)O | – |
| 0.3 | > 128 | 71 | CC[C@H]1OC(=O)[C@H](C)[C@@H](O[C@@H]2C[C@@](C)(OC)[C@@H](O)[C@H](C)O2)[C@H](C)[C@@H](O[C@@H]2O[C@H](C)C[C@H](N(C)C3CCC3)[C@H]2O)[C@](C)(O)C[C@@H](C)[C@H](O)[C@H](C)[C@@H](O)[C@H]1C | – |
| 5.7 | 32 (≈ 41.1 µM) | – | CC[C@H]1OC(=O)[C@H](C)[C@@H](O[C@@H]2C[C@@](C)(OC)[C@@H](O)[C@H](C)O2)[C@H](C)[C@@H](O[C@@H]2O[C@H](C)C[C@H](N(C)C3COC3)[C@H]2O)[C@](C)(O)C[C@@H](C)[C@H](O)[C@H](C)[C@@H](O)[C@]1(C)O | – |
| > 5 | > 128 | – | CC[C@H]1OC(=O)[C@H](C)[C@@H](O[C@@H]2C[C@@](C)(OC)[C@@H](O)[C@H](C)O2)[C@H](C)[C@@H](O[C@@H]2O[C@H](C)C[C@H](NC(C)C)[C@H]2O)[C@](C)(O)C[C@@H](C)[C@H](O)[C@H](C)[C@@H](O)[C@]1(C)O | – |
| 2.5 | – | – | CC[C@H]1OC(=O)[C@H](C)[C@@H](O[C@@H]2C[C@@](C)(OC)[C@@H](O)[C@H](C)O2)[C@H](C)[C@@H](O[C@@H]2O[C@H](C)C[C@H](N(C)CC(O)CO)[C@H]2O)[C@](C)(O)C[C@@H](C)[C@H](O)[C@H](C)[C@@H](O)[C@]1(C)O (stereo not given in full) | – |
